# Experimental data taken from ChEMBL document CHEMBL1154352, “Toll-like receptor 7 selective synthetic oligoribonucleotide agonists: synthesis and structure-activity relationship studies” (J Med Chem, 2009).
# The source made the active and inactive calls. The calls are words filed in the database; no cut-off is given here.
# Experiments:
# Homo sapiens [1] = species: Homo sapiens; test: Immunostimulatory activity in human mDC assessed as induction of IL12 at 100 ug/ml after 24 hrs; type: functional
# Outline: (§1)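 Human mDCs isolated from PBMCs by CD19+ B-cell depletion then BDCA1 positive selection; plated at 1 × 10^6 cells/mL, compounds in PBS, 37 °C for 24 h; supernatant cytokines by human Luminex multiplex. Representative of four independent experiments.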
# Mus musculus = test: Immunomodulatory activity in C57BL/6 mouse assessed as induction of IL12 release at 25 mg/kg, sc after 2 hrs by ELISA; type: functional, organism-based; design: dose 25 mg/kg
# Outline: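 Female C57BL/6 wild-type mice, 5–8 weeks old, n=3; compounds given subcutaneously at 10 or 25 mg/kg. Retro-orbital blood at 2 h; serum cytokines by mouse Luminex multiplex or IL-12 ELISA.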
# PBMC [2] = test: Immunomodulatory activity in human PBMC assessed as induction of MCP1 at 50 ug/ml after 24 hrs; type: functional, cell-based
# Outline: (§2)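 Human PBMCs plated at 5 × 10^6 cells/mL; compounds dissolved in PBS added at various concentrations, 37 °C for 24 h. Supernatant cytokines/chemokines quantified with human Luminex multiplex kit.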
# PBMC [3] = test: Immunomodulatory activity in human PBMC assessed as induction of IL6 at 50 ug/ml after 24 hrs; type: functional, cell-based; outline: as §2
# [4] = molecular target: T1, Toll-like receptor 8 (Homo sapiens) (UniProt Q9NR97); test: Activation of human TLR8 expressed in HEK293XL assessed as fold induction of NF-kappaB activity at 50 ug/ml after 18 hrs by reporter gene assay relative to control
# T1 sequence (whole entry): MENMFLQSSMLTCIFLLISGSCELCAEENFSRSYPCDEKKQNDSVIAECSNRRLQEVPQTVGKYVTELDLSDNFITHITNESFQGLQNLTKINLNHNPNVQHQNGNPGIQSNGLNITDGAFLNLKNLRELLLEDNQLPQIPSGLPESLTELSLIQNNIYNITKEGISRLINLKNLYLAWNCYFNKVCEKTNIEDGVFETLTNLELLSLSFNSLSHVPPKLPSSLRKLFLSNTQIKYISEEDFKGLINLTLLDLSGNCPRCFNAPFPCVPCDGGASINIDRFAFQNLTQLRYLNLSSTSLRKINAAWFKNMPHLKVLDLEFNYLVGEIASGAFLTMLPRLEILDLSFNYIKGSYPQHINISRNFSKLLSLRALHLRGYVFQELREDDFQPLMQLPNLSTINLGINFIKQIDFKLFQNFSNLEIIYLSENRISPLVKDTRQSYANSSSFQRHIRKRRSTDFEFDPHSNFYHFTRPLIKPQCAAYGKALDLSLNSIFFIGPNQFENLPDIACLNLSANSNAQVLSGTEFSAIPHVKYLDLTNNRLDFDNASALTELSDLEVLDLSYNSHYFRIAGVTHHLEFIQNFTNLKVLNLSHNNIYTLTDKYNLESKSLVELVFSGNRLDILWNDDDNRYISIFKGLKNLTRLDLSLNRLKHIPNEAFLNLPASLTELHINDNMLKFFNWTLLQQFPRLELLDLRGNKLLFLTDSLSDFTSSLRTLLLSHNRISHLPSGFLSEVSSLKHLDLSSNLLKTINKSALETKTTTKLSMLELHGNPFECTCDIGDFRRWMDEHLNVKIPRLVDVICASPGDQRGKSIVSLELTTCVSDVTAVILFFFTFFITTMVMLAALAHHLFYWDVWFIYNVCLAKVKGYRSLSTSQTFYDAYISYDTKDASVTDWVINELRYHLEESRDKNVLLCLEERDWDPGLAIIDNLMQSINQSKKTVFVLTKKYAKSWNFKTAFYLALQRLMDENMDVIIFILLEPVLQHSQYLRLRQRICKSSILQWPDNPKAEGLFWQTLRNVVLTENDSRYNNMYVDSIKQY
# Outline: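 HEK293 cells stably expressing human TLR7 or TLR8, transiently transfected with SEAP reporter plasmid; medium replaced, SIMRA compounds added, 18 h incubation. Supernatant SEAP measured by QuantiBlue; expressed as fold increase in NF-κB activity over PBS control. Tabulated data at 50 μg/mL, representative of three independent experiments.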
# Homo sapiens [5] = species: Homo sapiens; test: Immunostimulatory activity in human pDC assessed as induction of IL6 at 100 ug/ml after 24 hrs; type: functional
# Outline: (§3)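 Human pDCs plated at 1 × 10^6 cells/mL; compounds in PBS added, 37 °C for 24 h; supernatant cytokines/chemokines by human Luminex multiplex kit.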
# PBMC [6] = test: Immunomodulatory activity in human PBMC assessed as induction of MIP1beta at 50 ug/ml after 24 hrs; type: functional, cell-based; outline: as §2
# Homo sapiens [7] = species: Homo sapiens; test: Immunostimulatory activity in human pDC assessed as induction of IFNalpha at 100 ug/ml after 24 hrs; type: functional; outline: as §3
# PBMC [8] = test: Immunomodulatory activity in human PBMC assessed as induction of TNFalpha at 50 ug/ml after 24 hrs; type: functional, cell-based; outline: as §2
# PBMC [9] = test: Immunomodulatory activity in human PBMC assessed as induction of IL1-beta at 50 ug/ml after 24 hrs; type: functional, cell-based; outline: as §2
# Homo sapiens [10] = species: Homo sapiens; test: Immunostimulatory activity in human mDC assessed as induction of IP10 at 100 ug/ml after 24 hrs; type: functional; outline: as §1
# Homo sapiens [11] = species: Homo sapiens; test: Immunostimulatory activity in human pDC assessed as induction of IP10 at 100 ug/ml after 24 hrs; type: functional; outline: as §3
# Homo sapiens [12] = species: Homo sapiens; test: Immunostimulatory activity in human mDC assessed as induction of IL6 at 100 ug/ml after 24 hrs; type: functional; outline: as §1
# PBMC [13] = test: Immunomodulatory activity in human PBMC assessed as induction of IP10 at 50 ug/ml after 24 hrs; type: functional, cell-based; outline: as §2
# [14] = Metabolic stability in human serum assessed as full length product remaining after 10 mins by HPLC; type: ADME, cell-free; details: read-out: Stability
# Outline: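 About 0.5 A260 units compound in 1% human serum in PBS, 37 °C; aliquot taken at 10 min, analysed by anion-exchange HPLC for percent intact full-length product.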
# PBMC [15] = test: Immunomodulatory activity in human PBMC assessed as induction of IFNalpha at 50 ug/ml after 24 hrs; type: functional, cell-based; outline: as §2
# Homo sapiens [16] = species: Homo sapiens; test: Immunostimulatory activity in human mDC assessed as induction of IFNalpha at 100 ug/ml after 24 hrs; type: functional; outline: as §1
# Homo sapiens [17] = species: Homo sapiens; test: Immunostimulatory activity in human mDC assessed as induction of TNFalpha at 100 ug/ml after 24 hrs; type: functional; outline: as §1
# PBMC [18] = test: Immunomodulatory activity in human PBMC assessed as induction of MIP1alpha at 50 ug/ml after 24 hrs; type: functional, cell-based; outline: as §2
# PBMC [19] = test: Immunomodulatory activity in human PBMC assessed as induction of IL12 at 50 ug/ml after 24 hrs; type: functional, cell-based; outline: as §2
compound,measurement,setting,value
Nc1ccn([C@@H]2O[C@H](COP(=O)(S)O[C@H]3[C@@H](O)[C@H](n4cnc5c(N)ncnc54)O[C@@H]3CO)[C@@H](OP(=O)(S)OC[C@H]3O[C@@H](n4ccc(=O)[nH]c4=O)[C@H](O)[C@@H]3OP(=O)(S)OC[C@H]3O[C@@H](n4ccc(=O)[nH]c4=O)[C@H](O)[C@@H]3OP(=O)(S)OC[C@H]3O[C@@H](n4ccc5c(=O)[nH]c(N)nc54)[C@H](O)[C@@H]3OP(=O)(S)OC[C@H]3O[C@@H](n4cnc5c(N)ncnc54)[C@H](O)[C@@H]3OP(=O)(S)OC[C@H]3O[C@@H](n4ccc(N)nc4=O)[C@H](O)[C@@H]3OP(=O)(S)OC[C@H]3O[C@@H](n4ccc5c(=O)[nH]c(N)nc54)[C@H](O)[C@@H]3OP(=O)(S)OC[C@H]3O[C@@H](n4cnc5c(N)ncnc54)[C@H](O)[C@@H]3OP(=O)(S)OC[C@H]3O[C@@H](n4ccc(=O)[nH]c4=O)[C@H](O)[C@@H]3OP(=O)(S)OC[C@H]3O[C@@H](n4ccc(=O)[nH]c4=O)[C@H](O)[C@@H]3OP(=O)(S)OCC(O)COP(=O)(S)O[C@H]3[C@@H](O)[C@H](n4ccc(=O)[nH]c4=O)O[C@@H]3COP(=O)(S)O[C@H]3[C@@H](O)[C@H](n4ccc(=O)[nH]c4=O)O[C@@H]3COP(=O)(S)O[C@H]3[C@@H](O)[C@H](n4cnc5c(N)ncnc54)O[C@@H]3COP(=O)(S)O[C@H]3[C@@H](O)[C@H](n4ccc5c(=O)[nH]c(N)nc54)O[C@@H]3COP(=O)(S)O[C@H]3[C@@H](O)[C@H](n4ccc(N)nc4=O)O[C@@H]3COP(=O)(S)O[C@H]3[C@@H](O)[C@H](n4cnc5c(N)ncnc54)O[C@@H]3COP(=O)(S)O[C@H]3[C@@H](O)[C@H](n4ccc5c(=O)[nH]c(N)nc54)O[C@@H]3COP(=O)(S)O[C@H]3[C@@H](O)[C@H](n4ccc(=O)[nH]c4=O)O[C@@H]3COP(=O)(S)O[C@H]3[C@@H](O)[C@H](n4ccc(=O)[nH]c4=O)O[C@@H]3COP(=O)(S)O[C@H]3[C@@H](O)[C@H](n4ccc(N)nc4=O)O[C@@H]3COP(=O)(S)O[C@H]3[C@@H](O)[C@H](n4cnc5c(N)ncnc54)O[C@@H]3CO)[C@H]2O)c(=O)n1 (stereo not given in full),Activity,Homo sapiens [1],Active
same,Activity,Mus musculus,Active
same,Activity,PBMC [2],49100 pg/mL
same,Activity,PBMC [3],2380 pg/mL
same,fold change (FC),[4],2.1
same,Activity,Homo sapiens [5],Active
same,Activity,PBMC [6],7330 pg/mL
same,Activity,Homo sapiens [7],Active
same,Activity,PBMC [8],174 pg/mL
same,Activity,PBMC [9],218 pg/mL
same,Activity,Homo sapiens [10],Active
same,Activity,Homo sapiens [11],Active
same,Activity,Homo sapiens [12],Active
same,Activity,PBMC [13],199 pg/mL
same,remaining at 10 min,[14],86%
same,Activity,PBMC [15],106 pg/mL
same,Activity,Homo sapiens [16],Active
same,Activity,Homo sapiens [17],Active
same,Activity,PBMC [18],3620 pg/mL
same,Activity,PBMC [19],360 pg/mL
